Screening data deposited in PubChem by several laboratories.
Mdm2-MdmX inh = inhibitors of human Mdm2/MdmX interaction; 3% of 330,000 active; AID 485346; O15151+Q00987; inhibition, % at 8 µM; SaOS-2 split-luciferase Mdm2/MdmX complementation, luminescence;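 active = inhibition of at least 50% at 8 µM in the primary screen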
Target sequence (O15151 whole entry, looked up): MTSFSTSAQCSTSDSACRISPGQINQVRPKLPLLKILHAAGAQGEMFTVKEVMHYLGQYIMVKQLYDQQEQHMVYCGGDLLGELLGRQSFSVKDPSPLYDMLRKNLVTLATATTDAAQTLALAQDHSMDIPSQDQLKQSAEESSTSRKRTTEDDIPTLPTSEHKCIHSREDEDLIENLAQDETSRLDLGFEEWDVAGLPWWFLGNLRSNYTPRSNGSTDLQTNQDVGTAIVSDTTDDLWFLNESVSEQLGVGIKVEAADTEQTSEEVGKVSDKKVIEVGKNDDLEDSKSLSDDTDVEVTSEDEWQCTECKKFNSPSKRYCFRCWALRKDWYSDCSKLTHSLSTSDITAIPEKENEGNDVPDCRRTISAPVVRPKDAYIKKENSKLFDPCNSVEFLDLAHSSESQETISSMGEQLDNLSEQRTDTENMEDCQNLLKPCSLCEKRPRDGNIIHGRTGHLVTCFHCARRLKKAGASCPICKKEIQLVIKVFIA
Target sequence (Q00987 whole entry, looked up): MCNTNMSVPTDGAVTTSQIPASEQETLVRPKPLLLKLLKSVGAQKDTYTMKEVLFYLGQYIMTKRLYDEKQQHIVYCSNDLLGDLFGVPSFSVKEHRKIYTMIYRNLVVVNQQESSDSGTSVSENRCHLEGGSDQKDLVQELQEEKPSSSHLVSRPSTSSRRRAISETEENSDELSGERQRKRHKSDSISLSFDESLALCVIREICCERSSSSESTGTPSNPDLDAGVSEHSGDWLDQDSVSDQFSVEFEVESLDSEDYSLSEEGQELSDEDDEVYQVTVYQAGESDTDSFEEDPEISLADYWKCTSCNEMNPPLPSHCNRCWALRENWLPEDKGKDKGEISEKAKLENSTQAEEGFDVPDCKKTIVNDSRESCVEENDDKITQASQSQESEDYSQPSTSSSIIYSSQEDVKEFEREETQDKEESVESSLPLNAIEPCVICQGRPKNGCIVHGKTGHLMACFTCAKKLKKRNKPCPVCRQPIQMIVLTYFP
SKKanGAS inh = SKKanGAS growth inhibition | S. pyogenes SKKanGAS, kanamycin growth, BacTiter-Glo, 6 h | inhibition, % at 7.5 µM | 1.3% of 300,000 active;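 active = mean replicate score, as percent of positive control median, at least 50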;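 also: strain carries kanamycin resistance gene driven by streptokinase promoter and grows in 40 µg/ml kanamycin; loss of luminescence reflects streptokinase promoter inhibition or plain growth inhibition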
Lmaj promast = inhibitors of Leishmania major promastigote growth; Leishmania major promastigotes, resazurin fluorescence viability; inhibition, % at 10 µM; 9% of 200,000 active; AID 1063; in the data active = inhibition above about 50%;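 also: promastigotes grown with compound for 44 hours at 28 °C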
T cruzi inh = T. cruzi replication inhibition | AID 1885 | T. cruzi beta-gal in NIH3T3, luminescence, 90 h | inhibition, % (test concentration not listed) | 1.4% of 300,000 active;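 active = mean inhibition across valid replicates above about 55%, limit read from the data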;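 also: signal also drops with host cell toxicity which is not excluded here; higher percent means less beta-gal luminescence so fewer parasites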
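Incubation – ≥90 h infection period, 3 h prior cell attachment · System – NIH/3T3 fibroblasts plus reporter T. cruzi · Doses – compound pinned at 50 nL/well, DMSO · Read-out basis – percent inhibition of parasite-derived β-gal signal · Signal – luminescent β-galactosidase signal after 60 min lysis · Also added – 5000 T. cruzi trypomastigotes/well · Medium – Low-serum DMEM with 2% FBS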
CSC inhib = cancer stem cell inhibition. cancer stem cell-like cells viability, luminescence. inhibition, % at 7.5 µM. 1.1% of 300,000 active. AID 2717; in the data active = inhibition above about 75%; tested in HMLE shEcad cells
Beta apoptosis = blocks beta cell apoptosis | 0.8% of 300,000 active | INS-1E cytokine-induced death, ATP luminescence, 48 h; percent of positive-control rescue, neutral wells zero | protection from apoptosis, % (no concentration beside the values);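 active = Every replicate reaches about 75%, or at least half do and their mean reaches it too, limit read from the data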;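 also: higher means more ATP so stronger rescue from cytokine killing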
Mdm2 MdmX conf = confirmation of human Mdm2/MdmX interaction inhibitors | shares compounds with Mdm2-MdmX inh | Mdm2-MdmX binding, luminescent assay | inhibition, % at 8 µM | 55% of 10,000 active; in the data active = inhibition above about 40%
FLuc counter = inhibits full-length luciferase, flagging false Mdm2/MdmX hits. shares compounds with Mdm2-MdmX inh. SaOS-2 full-length luciferase counterscreen, luminescence. inhibition, % at 8 µM. 77% of 6,200 active. AID 504607;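 active = mean inhibition at 8 µM reaching about 37%, which flags the compound as non-specific, limit read from the data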;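 also: p53-null SaOS-2 cells with luciferase driven by a doxycycline-inducible promoter; compound on cells about two nights before reading with doxycycline added after day one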
Hits are given with their value; – = inactive; · = not tested or not shown. Sampled rows, rich in hits. Any-hit rate of the full collection: about 9.4%.

SMILES | Mdm2-MdmX inh | SKKanGAS inh | Lmaj promast | T cruzi inh | CSC inhib | Beta apoptosis | Mdm2 MdmX conf | FLuc counter
N#CC1(NC(=O)COc2ccc(S(=O)(=O)N3CCCC3)cc2[N+](=O)[O-])CCCCC1 | – | – | · | – | – | – | · | ·
CCOc1nc(NCc2ccco2)nc(Nc2ccccc2F)n1 | – | – | – | – | – | – | · | ·
O=c1[nH]ccc2c(O)cccc12 | – | – | · | – | – | – | · | ·
O=C(COC(=O)Cn1ccc(=O)[nH]c1=O)Nc1ccc(F)cc1 | – | · | · | · | – | – | · | ·
O=C1c2ccccc2C(=O)N1CCCCN(C(=O)c1ccc([N+](=O)[O-])cc1)c1ccc(Cl)cc1 | – | – | – | – | – | – | · | ·
COc1ccc(Nc2nc(C)cc(-c3cc(-c4ccccc4)on3)n2)cc1 | 68 | – | · | – | – | – | 50 | 83
CCN1CCN(C(CNS(=O)(=O)c2ccc(F)cc2)c2cccnc2)CC1 (stereo not given) | – | – | · | – | – | – | · | ·
COc1cc(NC(=S)N2CCN(C(c3ccccc3)c3ccccc3)CC2)cc(OC)c1 | 67.5 | – | – | – | – | – | – | ·
CCc1nc(Nc2ccc(O)cc2)c2oc3ccccc3c2n1 | 51 | – | · | – | – | – | – | ·
N#CC1=C(N)OC2=C(CC/C2=C\c2ccccc2Cl)C1c1ccccc1Cl (stereo not given) | 66 | · | 73 | – | – | – | – | ·
Cc1ccc(Cl)cc1Nc1nc(-c2sc(NC(=O)c3ccco3)nc2C)cs1 | 81 | – | – | – | – | – | – | ·
CC[C@@]1(C(=O)OC)N[C@H](CN(C)C(=O)Nc2ccc(C(F)(F)F)cc2)[C@@H]2C(=O)N(Cc3ccccc3)C(=O)[C@@H]21 | 84 | · | · | · | · | – | 81 | –
COc1ccc(C(=O)O)cc1S(=O)(=O)Nc1ccc2cn[nH]c2c1 | – | · | · | · | – | – | · | ·
CCC(=O)Nc1nc(C)c(-c2csc(Nc3cccc(O)c3)n2)s1 | 73 | – | · | – | 77 | – | – | ·
COc1ccc(-n2cc(-c3ccccc3)nc2SC)cc1 | – | – | – | – | – | – | · | ·
Cc1ccc(S(=O)(=O)N2C[C@@H]3[C@H]4CC[C@H](C4)[C@@H]3[C@@H](C)[C@@H]2c2ccn(Cc3ccccc3)c2)cc1 | 50 | · | · | · | · | · | – | ·
Cc1cc(NC(=O)CSc2nc(-c3ccco3)cc(C(F)(F)F)n2)n(-c2ccccc2)n1 | 54 | – | – | – | – | – | 56 | 54
Cc1ccc2nc(N(CCCN(C)C)C(=O)CS(=O)(=O)c3ccccc3)sc2c1 | – | – | · | – | – | · | · | ·
CC(C)Cc1ccc(CN2CCCC(NC(=O)c3ccnn3C)C2)cc1 (stereo not given) | – | – | · | – | – | – | · | ·
CC(C)c1ccc(/C=N/NC(=O)CN(c2cccc(Cl)c2Cl)S(C)(=O)=O)cc1 | 61 | – | – | – | · | – | – | ·
COc1ccccc1/C=C/C=C1N=C(/C=C/c2ccc(Cl)cc2)OC/1=O | – | – | – | – | – | – | · | ·
O=C(OCCN1C(=O)c2cccc3c(N4CCOCC4)ccc(c23)C1=O)c1ccc(Cl)cc1 | 72.9 | – | – | – | – | – | 53.5 | 69.2
Cc1ccc(CCC(=O)Nc2ccc([N+](=O)[O-])cc2Cl)o1 | – | – | · | – | – | – | · | ·
COc1cc(C(=O)NCCCCCCNC(=O)c2cc(OC)c(OC)c(OC)c2)cc(OC)c1OC | 52 | – | · | – | – | – | – | ·
Cc1nnc2c3ccccc3c(-c3ccccc3)nn12 | 64 | – | – | – | – | – | – | ·
SMILES | Mdm2-MdmX inh | SKKanGAS inh | Lmaj promast | T cruzi inh | CSC inhib | Beta apoptosis | Mdm2 MdmX conf | FLuc counter
O=C(Cc1ccccc1)NCC(=O)N/N=C/c1ccc([N+](=O)[O-])s1 | – | – | · | – | · | – | · | ·
O=C(NCc1ccccc1)C1=C[C@H](C2CCCCC2)C[C@H](OCc2ccc(CO)cc2)O1 | 51 | – | – | – | – | – | 63 | 60
O=c1[nH]c(NCCO)nc2c1C1(CCCCC1)Cc1ccccc1-2 | – | · | – | · | – | – | · | ·
CC1=CC(C)(C)N2C(=O)C3(C(C#N)=C(N)Oc4cc(O)ccc43)c3c(C)c(C)cc1c32 (stereo not given) | 68 | – | 54 | – | – | – | 61 | 48
COc1ccc(OCC(=O)Nc2ccc(N3CCOCC3)c(Cl)c2)cc1 | – | – | – | – | – | – | · | ·
Cn1nc(C(=O)Nc2cccc(S(=O)(=O)N3CCCCC3)c2)c2ccccc2c1=O | 63 | · | · | · | · | · | 53 | 83
CC(=O)Nc1ccc(NC(=O)Nc2ccc3c(c2)N(C)C(=O)CS3)cc1 | – | – | – | – | – | – | · | ·
O=C1CSC(c2cccc([N+](=O)[O-])c2)N1Cc1ccccc1 (stereo not given) | – | – | · | – | – | – | · | ·
O=C(Cc1cccc(NC(=O)C2CCN(C(=O)CCc3ccccc3)CC2)c1)Nc1cccc(C(=O)N2CCCC2)c1 | – | · | · | · | – | – | · | ·
c1ccc(CNc2c3ccccc3nc3ccccc23)cc1 | 70 | – | · | 57 | – | 98 | – | 61
Cc1cccc(C)c1NC(=O)NC1CC2CCC(C1)N2Cc1cccs1 (stereo not given) | – | – | – | – | – | – | · | ·
COc1ccc(-c2cc(C(=O)NNC3=NCCC3)c3c(C)nn(-c4ccccc4)c3n2)cc1 | 69 | – | – | – | · | – | 56 | –
CCOc1ccccc1-c1nnc(SCC(=O)NC2CC2)n1CC | – | – | · | – | – | – | · | ·
COc1cnc(-c2ccccc2)[nH]c1=O | – | – | – | – | – | – | · | ·
CCc1ccc(NC(=O)Cn2c(=O)n(CCC(=O)NC3CCN(Cc4ccccc4)CC3)c(=O)c3ccccc32)cc1 | – | – | · | – | – | – | · | ·
COC(=O)NC(=C(Cl)Cl)S(=O)(=O)c1ccccc1 | 55 | · | 97 | · | – | · | – | ·
COc1cccc(-c2nnc3sc(-c4ccc(C)cc4)nn23)c1 | 56 | – | – | – | – | – | 60 | 47
CS(=O)(=O)c1ccc(C(=O)N2CCN(C(=O)c3ccco3)CC2)cc1 | – | · | · | · | · | · | · | ·
Oc1ccc(CCNc2c3ccccc3nc3ccccc23)cc1O | 64 | – | · | – | 76 | – | 51 | 76
O=C(O)c1cccc([N+](=O)[O-])c1C(=O)Nc1cccc2ccccc12 | – | – | · | – | – | – | · | ·
CCCCCCNC(=O)c1cn(CC)c2cc(N3CCN(C)CC3)c(F)cc2c1=O | 51 | – | · | – | – | – | – | ·
CCCNc1nc(C)cc(-c2cc(-c3ccccc3)on2)n1 | – | – | · | – | – | – | · | ·
COc1cc(OC)cc(C(=O)Oc2c(CN3CCOCC3)cc(Cl)c3cccnc23)c1 | 50 | – | · | – | – | – | 45 | –
CCCCCC(=O)NNC1CC(=O)N(c2cccc(OCC)c2)C1=O (stereo not given) | – | – | · | – | – | – | · | ·
COc1cc(C(=O)N/N=C(\Cc2ncc[nH]2)c2ccccc2)cc(OC)c1OC | 54 | · | – | · | 91 | – | 50 | –
Cc1nnc(-c2ccccc2)c(=O)n1/N=C/c1c(O)ccc2ccccc12 | 54 | 70 | 98 | 65 | – | 88 | 57 | –
